Calls of active or inactive are those of the source. No cut-off for these calls is given here.
How the values were obtained:
Cannabinoid receptor 1 = Cannabinoid receptor 1 (Homo sapiens, UniProt P21554); experiment: biochemical; type: cell-based, HEK293
Cannabinoid receptor 2 [1] = target: T1, Cannabinoid receptor 2 (Homo sapiens, UniProt P34972); experiment: Displacement of [3H]CP-55940 from human CB2 receptor expressed in HEK cells; type: cell-based, HEK293
Homo sapiens = species on record: Homo sapiens; experiment: Selectivity ratio of Ki for human CB1 receptor to Ki for human CB2 receptor
Mus musculus [2] = experiment: Antinociceptive activity in mouse hind paw assessed as inhibition of formalin-induced nociceptive behavior at 1 to 3 mg/kg, ip administered 15 mins prior to formalin challenge; type: functional, organism-based
In short: (§1)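 Mice received ip compound in 20% DMSO in 0.9% NaCl, groups of 8-10, one treatment per animal. Formalin (1.25% in saline, 30 μL) was injected into the dorsal hind paw 15 min later. A blinded observer timed lifting, favoring, licking, shaking and flinching over 0-10 min (early phase) and 20-60 min (late phase). Mean ± SEM; ANOVA with Dunnett's test.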

Mus musculus [3] = experiment: Antinociceptive activity in mouse hind paw assessed as inhibition of formalin-induced nociceptive behavior at 1 to 3 mg/kg, ip administered 15 mins prior to formalin challenge in presence of CB2 selective agonist JWH133; type: functional, organism-based
In short: as §1

Mus musculus [4] = experiment: Antinociceptive activity in mouse hind paw assessed as inhibition of formalin-induced nociceptive behavior at 1 mg/kg, ip administered 15 mins prior to formalin challenge; type: functional, organism-based; design: dose 1 mg/kg
In short: as §1

Mus musculus [5] = experiment: Antinociceptive activity in mouse hind paw assessed as inhibition of formalin-induced nociceptive behavior at 3 mg/kg, ip administered 15 mins prior to formalin challenge; type: functional, organism-based; design: dose 3 mg/kg
In short: as §1

Cannabinoid receptor 2 [6] = target: T1, Cannabinoid receptor 2; experiment: Antagonist activity at human CB2 receptor expressed in CHO cells assessed as inhibition of forskolin-stimulated cAMP level by [35S]GTPgammaS binding assay; type: functional, cell-based
In short: (§2)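 CHO cells stably carrying human CB2 (DMEM/F12 with 10% FBS and G418 400 μg/mL, 37 °C, 5% CO2); membranes scraped and pelleted. [35S]GTPγS 0.1 nM with GDP 30 μM, 50 μg membrane protein, in Tris/NaCl/BSA buffer with 5 mM MgCl2, 1 mM DTT and 1 mM EDTA; 60 min at 30 °C. Nonspecific binding with 30 μM GTPγS. Filtration, then scintillation counting.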

Cannabinoid receptor 2 [7] = target: T1, Cannabinoid receptor 2; experiment: Antagonist activity at human CB2 receptor expressed in CHO cells assessed as inhibition of forskolin-stimulated cAMP level at < 100 uM by [35S]GTPgammaS binding assay; type: functional, cell-based
Cannabinoid receptor 2 [8] = target: T1, Cannabinoid receptor 2; experiment: Antagonist activity at human CB2 receptor expressed in CHO cells assessed as inhibition of forskolin-stimulated cAMP level up to 20 uM by [35S]GTPgammaS binding assay; type: functional, cell-based
In short: as §2

CYP3A4 = CYP3A4 (Homo sapiens, UniProt P08684); experiment: Inhibition of CYP3A4 after 1 hr assessed as residual activity; type: ADME; details: read-out: Activity
CYP3A4, sequence (P08684 whole entry): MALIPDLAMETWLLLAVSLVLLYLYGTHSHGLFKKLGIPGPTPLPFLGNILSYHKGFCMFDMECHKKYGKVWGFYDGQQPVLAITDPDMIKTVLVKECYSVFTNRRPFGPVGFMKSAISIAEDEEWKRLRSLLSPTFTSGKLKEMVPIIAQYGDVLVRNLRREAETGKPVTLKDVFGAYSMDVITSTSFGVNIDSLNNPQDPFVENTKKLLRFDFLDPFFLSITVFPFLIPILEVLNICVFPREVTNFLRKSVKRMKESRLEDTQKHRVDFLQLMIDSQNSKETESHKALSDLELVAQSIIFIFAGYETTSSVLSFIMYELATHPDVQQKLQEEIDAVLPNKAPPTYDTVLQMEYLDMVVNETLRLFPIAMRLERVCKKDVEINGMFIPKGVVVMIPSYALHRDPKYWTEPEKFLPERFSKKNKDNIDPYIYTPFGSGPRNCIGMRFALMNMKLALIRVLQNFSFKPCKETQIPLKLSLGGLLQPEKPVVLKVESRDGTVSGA

Cannabinoid receptor 1, sequence (P21554 whole entry): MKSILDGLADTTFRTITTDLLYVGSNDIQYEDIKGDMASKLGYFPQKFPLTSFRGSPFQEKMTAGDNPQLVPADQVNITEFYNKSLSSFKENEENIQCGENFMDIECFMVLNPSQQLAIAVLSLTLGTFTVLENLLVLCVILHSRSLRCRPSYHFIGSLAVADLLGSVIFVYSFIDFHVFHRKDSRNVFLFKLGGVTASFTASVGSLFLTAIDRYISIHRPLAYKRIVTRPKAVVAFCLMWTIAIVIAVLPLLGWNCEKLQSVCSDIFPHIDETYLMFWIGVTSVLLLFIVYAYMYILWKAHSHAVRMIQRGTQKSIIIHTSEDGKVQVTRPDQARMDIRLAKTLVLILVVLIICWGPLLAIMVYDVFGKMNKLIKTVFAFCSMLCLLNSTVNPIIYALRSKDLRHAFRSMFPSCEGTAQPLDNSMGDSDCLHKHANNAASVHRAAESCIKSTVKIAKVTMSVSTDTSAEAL
T1 sequence (P34972 whole entry): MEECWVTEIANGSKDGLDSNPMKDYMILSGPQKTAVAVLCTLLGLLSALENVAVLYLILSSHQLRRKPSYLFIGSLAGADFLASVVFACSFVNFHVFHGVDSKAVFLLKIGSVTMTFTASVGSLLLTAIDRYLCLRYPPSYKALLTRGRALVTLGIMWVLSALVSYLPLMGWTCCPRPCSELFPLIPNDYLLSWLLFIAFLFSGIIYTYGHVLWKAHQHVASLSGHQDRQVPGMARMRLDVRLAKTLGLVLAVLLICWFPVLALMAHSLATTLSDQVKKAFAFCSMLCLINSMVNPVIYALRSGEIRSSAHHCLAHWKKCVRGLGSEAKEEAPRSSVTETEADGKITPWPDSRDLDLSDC

Row | SMILES | Ki (Cannabinoid receptor 1) [nM] | Ki (Cannabinoid receptor 2 [1]) [nM] | Selectivity Index (Homo sapiens) | also measured
1 | C=CCCn1cc(C(=O)NC23CC4CC(CC(C4)C2)C3)c(=O)c2cc(-c3ccco3)ccc21 | > 10000 | 4.4 | > 2270 | –
2 | CCCCCn1cc(C(=O)NC23CC4CC(CC(C4)C2)C3)c(=O)c2cc(-c3cccs3)ccc21 | > 10000 | 2.3 | > 4350 | –
3 | CCCCCn1cc(C(=O)NC23CC4CC(CC(C4)C2)C3)c(=O)c2cc(-c3ccc(-c4ccccc4)cc3)ccc21 | > 10000 | 181 | > 55 | –
4 | CCCCCn1cc(C(=O)NC23CC4CC(CC(C4)C2)C3)c(=O)c2cc(-c3ccc(C#N)cc3)ccc21 | > 10000 | 41.9 | > 239 | Activity (Mus musculus [2]): Active
5 | CCCCCn1cc(C(=O)N[C@H]2C(C)(C)[C@H]3CC[C@]2(C)C3)c(=O)c2cc(-c3ccco3)ccc21 | 480 | 2.4 | 200 | –
6 | CCCCCn1cc(C(=O)NC23CC4CC(CC(C4)C2)C3)c(=O)c2cc(C#Cc3ccccc3)ccc21 | > 10000 | 343 | > 29 | –
7 | CCCCCn1cc(C(=O)NC23CC4CC(CC(C4)C2)C3)c(=O)c2cc(-c3ccc(OC)nc3)ccc21 | > 10000 | 59.3 | > 169 | –
8 | CCCCCn1cc(C(=O)NC23CC4CC(CC(C4)C2)C3)c(=O)c2cc(-n3cccc3)ccc21 | 29.7 | 0.7 | 42 | –
9 | CCCCCn1cc(C(=O)NC23CC4CC(CC(C4)C2)C3)c(=O)c2cc(-c3ccc(Cl)cc3)ccc21 | > 10000 | 11 | > 909 | –
10 | CCCCCn1cc(C(=O)NC23CC4CC(CC(C4)C2)C3)c(=O)c2cc(S(=O)(=O)c3ccccc3)ccc21 | > 10000 | 65.9 | > 152 | –
11 | CCCCCn1cc(C(=O)NC23CC4CC(CC(C4)C2)C3)c(=O)c2cc(-c3cnn(CC(C)C)c3)ccc21 | 246 | 51 | 5 | –
12 | C#Cc1ccc2c(c1)c(=O)c(C(=O)NC13CC4CC(CC(C4)C1)C3)cn2CCCCC | > 10000 | 8.8 | > 1140 | –
13 | CCCCCn1cc(C(=O)NC23CC4CC(CC(C4)C2)C3)c(=O)c2cc(-c3ccc4cc(OC)ccc4c3)ccc21 | 360 | 52.6 | 7 | –
14 | CCCCCn1cc(C(=O)NC23CC4CC(CC(C4)C2)C3)c(=O)c2cc([S+]([O-])c3ccccc3)ccc21 (centres undefined) | 460 | 73.2 | 6 | –
15 | C#CCn1cc(C(=O)NC23CC4CC(CC(C4)C2)C3)c(=O)c2cc(Br)ccc21 | 3210 | 49.8 | 64 | –
16 | C=CCn1cc(C(=O)NC23CC4CC(CC(C4)C2)C3)c(=O)c2cc(-c3ccco3)ccc21 | > 10000 | 59 | > 169 | –
17 | CCCCCn1cc(C(=O)NC23CC4CC(CC(C4)C2)C3)c(=O)c2cc(-c3c(C)noc3C)ccc21 | > 10000 | 126 | > 80 | –
18 | CCCCCn1cc(C(=O)NC23CC4CC(CC(C4)C2)C3)c(=O)c2cc(C3CCCCC3)ccc21 | > 10000 | 7.3 | > 1370 | Activity (Mus musculus [2]): inactive; Activity (Mus musculus [3]): Active

Row | SMILES | Ki (Cannabinoid receptor 1) [nM] | Ki (Cannabinoid receptor 2 [1]) [nM] | Selectivity Index (Homo sapiens) | also measured
19 | CCCCCn1cc(C(=O)NC2CCCCC2)c(=O)c2cc(Br)ccc21 | 1700 | 900 | 2 | –
20 | CCCCCn1cc(C(=O)NN2CCCCC2)c(=O)c2cc(Br)ccc21 | 1900 | 400 | 5 | –
21 | CCCCCn1cc(C(=O)NC23CC4CC(CC(C4)C2)C3)c(=O)c2cc(C3=CCCCC3)ccc21 | > 10000 | 8.3 | > 1200 | –
22 | CCCCCn1cc(C(=O)NC23CC4CC(CC(C4)C2)C3)c(=O)c2cc(-c3ccc(F)cc3F)ccc21 | > 10000 | 16 | > 625 | –
23 | CCCCCn1cc(C(=O)NC23CC4CC(CC(C4)C2)C3)c(=O)c2cc(CC)ccc21 | 900 | 16.9 | 53 | –
24 | CCCCCn1cc(C(=O)NC23CC4CC(CC(C4)C2)C3)c(=O)c2cc(/C=C/c3ccccc3)ccc21 | > 10000 | 65.4 | > 153 | –
25 | CCCCCn1cc(C(=O)NC23CC4CC(CC(C4)C2)C3)c(=O)c2cc(-c3ccc(Cl)s3)ccc21 | > 10000 | 44.8 | > 223 | –
26 | CCCCCn1cc(C(=O)NC23CC4CC(CC(C4)C2)C3)c(=O)c2cc(Cc3ccc(Cl)cc3Cl)ccc21 | > 10000 | 3880 | > 3 | –
27 | COc1ccc(C(=O)c2c(C)n(CCN3CCOCC3)c3cc(I)ccc23)cc1 | – | – | – | Activity (Mus musculus [4]): inactive
28 | CCCCCn1cc(C(=O)N[C@H]2C(C)(C)[C@H]3CC[C@]2(C)C3)c(=O)c2cc(Br)ccc21 | 2.8 | 5 | 0.6 | –
29 | CCCCCn1cc(C(=O)NC23CC4CC(CC(C4)C2)C3)c(=O)c2cc(CCc3ccccc3)ccc21 | > 10000 | 56.6 | > 177 | Activity (Mus musculus [5]): inactive
30 | CCCCCn1cc(C(=O)NC23CC4CC(CC(C4)C2)C3)c(=O)c2cc(/C=C/C(C)(C)C)ccc21 | > 10000 | 71.6 | > 140 | –
31 | CCCCCn1cc(C(=O)NC23CC4CC(CC(C4)C2)C3)c(=O)c2cc(-c3ccc(O)cc3)ccc21 | > 10000 | 4.2 | > 2380 | Activity (Mus musculus [2]): Active; Activity (Mus musculus [3]): inactive
32 | CCCCCn1cc(C(=O)NC23CC4CC(CC(C4)C2)C3)c(=O)c2cc(-c3ccco3)ccc21 | > 10000 | 0.7 | > 14300 | Activity (Cannabinoid receptor 2 [6]): Active; Activity (Mus musculus [2]): Active; Emax (Cannabinoid receptor 2 [7]): 13.9%; Activity (Cannabinoid receptor 2 [8]): inactive; activity at 1 h (CYP3A4): 4%
33 | CCCCCn1cc(C(=O)NC23CC4CC(CC(C4)C2)C3)c(=O)c2cc(-c3cc(C)c(OC)c(C)c3)ccc21 | 510 | 21.5 | 24 | –
34 | CCCCCn1cc(C(=O)NC23CC4CC(CC(C4)C2)C3)c(=O)c2cc(I)ccc21 | 2080 | 20.6 | 101 | –
35 | CCCCCn1cc(C(=O)NC23CC4CC(CC(C4)C2)C3)c(=O)c2cc(-n3ccnc3)ccc21 | > 10000 | 8 | > 1250 | –

From ChEMBL document CHEMBL1212935 (J Med Chem, 2010)
